{"source": "paper PMC9337217", "about": "(Pharmacology Research & Perspectives, 2022)", "key": {"LAD2 human mast cells [1]": {"test_system": "LAD2 human mast cells", "conditions": "cited from earlier work"}, "LAD2 human mast cells [2]": {"test_system": "LAD2 human mast cells", "conditions": "cited from earlier work", "remark": "listed apart in the source"}, "human NK1 receptor [3]": {"target": "T1, human NK1 receptor (Homo sapiens, UniProt P25103)", "T1 sequence (P25103 whole entry)": "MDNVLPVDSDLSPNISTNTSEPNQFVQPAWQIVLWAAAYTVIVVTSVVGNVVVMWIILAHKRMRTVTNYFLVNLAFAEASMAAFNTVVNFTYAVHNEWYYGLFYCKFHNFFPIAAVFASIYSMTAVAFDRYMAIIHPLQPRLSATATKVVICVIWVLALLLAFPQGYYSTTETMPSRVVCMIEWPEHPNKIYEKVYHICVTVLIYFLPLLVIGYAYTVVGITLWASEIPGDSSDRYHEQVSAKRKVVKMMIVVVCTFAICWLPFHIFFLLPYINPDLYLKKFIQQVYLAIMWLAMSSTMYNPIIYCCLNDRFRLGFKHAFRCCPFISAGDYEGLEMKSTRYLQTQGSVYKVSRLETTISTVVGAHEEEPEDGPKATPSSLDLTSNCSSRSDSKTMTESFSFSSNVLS", "assay": "Ca2+ mobilization in HEK‐NK1R cells", "assay_type": "cell-based", "conditions": "even at high concentrations"}, "LAD2 human mast cells [4]": {"test_system": "LAD2 human mast cells", "assay": "Ca2+ mobilization in LAD2 cells", "assay_type": "cell-based", "conditions": "Fura‐2", "summary_of_the_method": "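IgE-sensitized LAD2 cells (JW8 conditioned medium, 48 h), wild-type or MRGPRX2-knockdown, washed in HANKS buffer with 1 mM probenecid. Loaded with 2 μM Fura-2 AM for 60–90 min at 37°C, then plated at 60 000 cells/well. Test compound is injected after a 30-s baseline and the 340/380 nm ratio (510 nm emission) is recorded for 6 min at 37°C. Peak ratios are taken across a concentration range.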"}, "LAD2 human mast cells [5]": {"test_system": "LAD2 human mast cells", "assay": "LAD2 cell degranulation", "assay_type": "cell-based", "conditions": "β‐hexosaminidase release", "summary_of_the_method": "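IgE-sensitized LAD2 cells (wild-type or MRGPRX2-knockdown) in HANKS buffer pH 7.4, 35 000 cells/well, exposed to a concentration range for 30 min at 37°C. Supernatant is incubated with 4 mM p-NAG (pH 4.5) for 90 min at 37°C, quenched with glycine pH 10.7, and read at 405 nm. Release is expressed as % of Triton X-100 (0.1%) lysate total, minus spontaneous release.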"}, "LAD2 human mast cells [6]": {"test_system": "LAD2 human mast cells", "assay": "CCL2 release by LAD2 mast cells", "assay_type": "cell-based", "conditions": "24 h"}, "MRGPRX2": {"target": "T2, MRGPRX2 (Homo sapiens, UniProt Q96LB1)", "T2 sequence (Q96LB1 1-330)": "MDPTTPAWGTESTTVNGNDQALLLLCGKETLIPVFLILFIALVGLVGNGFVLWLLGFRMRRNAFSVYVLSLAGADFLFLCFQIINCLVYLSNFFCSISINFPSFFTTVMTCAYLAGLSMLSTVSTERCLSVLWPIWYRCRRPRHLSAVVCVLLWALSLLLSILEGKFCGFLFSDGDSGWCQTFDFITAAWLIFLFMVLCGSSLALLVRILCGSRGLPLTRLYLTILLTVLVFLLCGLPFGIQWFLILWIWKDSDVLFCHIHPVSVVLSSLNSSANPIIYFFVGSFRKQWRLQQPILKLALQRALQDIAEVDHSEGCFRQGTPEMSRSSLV", "assay": "Antagonism of SP activation of MRGPRX2", "assay_type": "cell-based", "conditions": "pilot studies, results not shown"}, "human NK1 receptor [7]": {"target": "T1, human NK1 receptor", "assay": "NK1R antagonist block of SP‐induced Ca2+ mobilization in HEK‐NK1R cells", "assay_type": "cell-based", "conditions": "antagonist 100 nM, 2 min pre‐incubation; n = 5", "summary_of_the_method": "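HEK-293 cells stably expressing human NK1R, grown in IMDM/10% FBS with hygromycin. Loaded with 4 μM Fura-2 AM (60–90 min, 37°C), 100 000 cells/well. After a 30-s baseline, antagonist or DMSO vehicle is added for 2 min, then the stimulus. Ratiometric Ca2+ (340/380 nm) is read over 4 min at 37°C. Paired t-test.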"}}, "note": "No end group written: not given here.", "data": [{"compound": "C=CC[N+]1([C@H]2C[C@H]3[C@@H]4CC[C@H]5C[C@H](O)[C@@H](N6CCOCC6)C[C@]5(C)[C@H]4CC[C@]3(C)[C@H]2OC(C)=O)CCCC1", "note": "[rocuronium]", "values": [{"measurement": "Ca^2+ mobilization in LAD2 cells, in words", "setting": "LAD2 human mast cells [1]", "value": "shows a mobilization of Ca^2+"}, {"measurement": "degranulation in LAD2 cells, in words", "setting": "LAD2 human mast cells [2]", "value": "without triggering concomitant degranulation"}]}, {"compound": "SP(1–7)‐COOH: C‐terminally truncated in vivo metabolite of SP, residues 1–7, free acid (RPKPQQF-OH; UniProt P20366 58-64, looked up, fragment)", "values": [{"measurement": "activation of NK1R (Ca^2+ mobilization), in words", "setting": "human NK1 receptor [3]", "value": "failed to induce significant activation"}, {"measurement": "LAD2 Ca^2+ mobilization, in words", "setting": "LAD2 human mast cells [4]", "value": "failed to produce cellular activation"}, {"measurement": "LAD2 degranulation, in words", "setting": "LAD2 human mast cells [5]", "value": "failed to produce cellular activation"}, {"measurement": "CCL2 cytokine release from LAD2 cells, in words", "setting": "LAD2 human mast cells [6]", "value": "minimal and comparable to spontaneous release"}, {"measurement": "antagonism of SP activation of MRGPRX2", "setting": "MRGPRX2", "value": "not been able to demonstrate any antagonism"}]}, {"compound": "COc1ccc(-n2nnnc2C(F)(F)F)cc1CN[C@H]1CCCN[C@H]1c1ccccc1", "note": "[GR205171, vofopitant]", "values": [{"measurement": "effect of antagonist pretreatment on SP responses in HEK‐NK1R cells", "setting": "human NK1 receptor [7]", "value": "effectively blocked SP responses"}]}]}
